According to ChEMBL document CHEMBL3286193, “Discovery of a series of 2,5-diaminopyrimidine covalent irreversible inhibitors of Bruton's tyrosine kinase with in vivo antitumor activity” (J Med Chem, 2014):
Active and inactive are the calls of the source. The calls are words filed in the database; no cut-off is given here.

Columns and labels:
[1] = target: Tyrosine-protein kinase BTK (Homo sapiens, UniProt Q06187); test: Inhibition of Btk (unknown origin) after 1 hr by HTRF assay
Outline: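 Recombinant kinases tested by HTRF KinEase protocol. Enzyme preincubated with inhibitor for a fixed 10 min. IC50 values are means of duplicates.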

[2] = Cytotoxicity against human Pfeiffer cells assessed as growth inhibition after 72 hrs by CellTiter-Glo luminescent cell viability assay; assay type: functional
Outline: (§1)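 Lymphoma cells seeded at 5000 cells/well, incubated 24 h, then exposed to compounds for 72 h. Viability read by CellTiter-Glo luminescence. GI50 from dose−response curves, mean of two or three independent experiments in triplicate.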

Mus musculus = test: Toxicity in CB17 SCID mouse xenografted with human DOHH2 cells assessed as body weight fluctuations at 10 mg/kg, iv qd administered for 14 days measured over 14 days of compound treatment; assay type: organism-based, DOHH-2; set-up: dose 10 mg/kg, route intravenous; conditions: in vivo, 336 h
Outline: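 Female CB17/SCID mice carried subcutaneous DoHH2 xenografts (5 × 10⁶ cells injected), randomised at ~167 mm³ mean tumour volume into four groups (n = 6/group). Compound was given intravenously via the tail vein once daily for 14 consecutive days. Body weights were tracked over time throughout the study.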

[3] = Cytotoxicity against human DOHH2 cells assessed as growth inhibition after 72 hrs by CellTiter-Glo luminescent cell viability assay; assay type: functional, DOHH-2; outline: as §1
[4] = target: Epidermal growth factor receptor (Homo sapiens, UniProt P00533); conditions: 5 nM
Sequence of Epidermal growth factor receptor (P00533 whole entry): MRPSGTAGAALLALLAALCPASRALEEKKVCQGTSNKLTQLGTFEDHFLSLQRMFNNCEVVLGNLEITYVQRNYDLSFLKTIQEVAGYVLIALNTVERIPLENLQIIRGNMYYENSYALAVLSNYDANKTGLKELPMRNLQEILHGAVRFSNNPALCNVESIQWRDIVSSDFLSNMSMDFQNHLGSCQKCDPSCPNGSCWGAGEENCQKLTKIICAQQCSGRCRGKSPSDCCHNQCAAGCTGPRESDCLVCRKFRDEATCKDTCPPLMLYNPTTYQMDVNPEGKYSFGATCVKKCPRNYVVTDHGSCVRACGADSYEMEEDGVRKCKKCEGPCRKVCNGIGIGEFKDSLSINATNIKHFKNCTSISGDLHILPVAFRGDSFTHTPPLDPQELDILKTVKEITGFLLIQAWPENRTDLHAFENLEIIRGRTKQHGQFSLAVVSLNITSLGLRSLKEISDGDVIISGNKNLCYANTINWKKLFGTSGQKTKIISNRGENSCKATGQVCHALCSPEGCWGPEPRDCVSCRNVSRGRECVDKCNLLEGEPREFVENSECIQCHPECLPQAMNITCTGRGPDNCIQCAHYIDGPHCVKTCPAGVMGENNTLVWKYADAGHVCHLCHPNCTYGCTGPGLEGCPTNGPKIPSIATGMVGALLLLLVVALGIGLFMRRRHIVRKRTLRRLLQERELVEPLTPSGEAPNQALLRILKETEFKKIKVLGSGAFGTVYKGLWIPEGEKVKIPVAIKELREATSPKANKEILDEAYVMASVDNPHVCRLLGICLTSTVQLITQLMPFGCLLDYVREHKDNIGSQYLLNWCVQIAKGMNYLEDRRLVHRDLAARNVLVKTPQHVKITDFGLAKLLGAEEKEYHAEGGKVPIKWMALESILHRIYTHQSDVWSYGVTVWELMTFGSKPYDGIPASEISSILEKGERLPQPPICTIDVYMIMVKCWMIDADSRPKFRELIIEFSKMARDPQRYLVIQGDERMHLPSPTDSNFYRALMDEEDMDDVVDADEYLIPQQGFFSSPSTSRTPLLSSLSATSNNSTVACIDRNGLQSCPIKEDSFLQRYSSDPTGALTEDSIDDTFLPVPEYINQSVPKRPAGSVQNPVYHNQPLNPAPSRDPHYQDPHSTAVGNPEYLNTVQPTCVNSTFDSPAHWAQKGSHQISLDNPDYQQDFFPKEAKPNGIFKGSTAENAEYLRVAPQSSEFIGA

[5] = Cytotoxicity against human SU-DHL6 cells assessed as growth inhibition after 72 hrs by CellTiter-Glo luminescent cell viability assay; assay type: functional, SU-DHL-6; outline: as §1
[6] = Plasma concentration in CB17 SCID mouse xenografted with human DOHH2 cells at 10 mg/kg, iv qd administered for 14 days measured at 2 hrs post last dose; assay type: ADME, organism-based, DOHH-2; set-up: dose 10 mg/kg, route intravenous
Outline: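 Female CB17/SCID mice were given 5 × 10⁶ DoHH2 cells subcutaneously. When tumours averaged ~167 mm³, mice were randomised into four groups (n = 6/group). Dosing was by tail-vein injection once daily for 14 consecutive days. Plasma compound levels were determined at 2 and 24 h after the final dose.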

Sequence of Tyrosine-protein kinase BTK (Q06187 whole entry): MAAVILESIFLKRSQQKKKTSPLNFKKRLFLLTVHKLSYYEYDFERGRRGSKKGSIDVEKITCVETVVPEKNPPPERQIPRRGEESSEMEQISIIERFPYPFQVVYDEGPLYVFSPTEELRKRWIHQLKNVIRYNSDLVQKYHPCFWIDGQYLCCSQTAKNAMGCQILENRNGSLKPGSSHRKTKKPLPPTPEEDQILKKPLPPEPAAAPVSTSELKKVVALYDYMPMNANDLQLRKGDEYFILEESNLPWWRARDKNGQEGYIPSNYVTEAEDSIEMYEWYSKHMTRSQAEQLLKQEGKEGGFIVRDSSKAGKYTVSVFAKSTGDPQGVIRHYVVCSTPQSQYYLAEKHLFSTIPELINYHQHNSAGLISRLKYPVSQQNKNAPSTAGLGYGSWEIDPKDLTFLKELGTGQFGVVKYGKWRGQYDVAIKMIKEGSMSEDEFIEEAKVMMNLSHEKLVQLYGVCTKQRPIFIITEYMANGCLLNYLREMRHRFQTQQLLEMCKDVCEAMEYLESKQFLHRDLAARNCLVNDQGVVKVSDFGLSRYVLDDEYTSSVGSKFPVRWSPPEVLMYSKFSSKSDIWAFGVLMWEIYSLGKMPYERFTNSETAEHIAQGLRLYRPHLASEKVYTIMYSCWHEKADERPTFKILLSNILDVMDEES

## Cc1ccc(NC(=O)c2cccc(C(F)(F)F)c2)cc1C(=O)Nc1cnc(Nc2ccc(N)cc2)nc1
[1]
  IC50: 8 nM

## Cc1ccc(NC(=O)c2cccc(C(F)(F)F)c2)cc1C(=O)Nc1cnc(Nc2cccc(N)c2)nc1
[1]
  IC50: 14 nM

## Nc1cccc(Nc2ncc(NC(=O)c3cc(NC(=O)c4cccc(C(F)(F)F)c4)ccc3F)cn2)c1
[1]
  IC50: 47 nM

## Cc1ccc(NC(=O)c2cccc(C(F)(F)F)c2)cc1C(=O)Nc1cnc(N)nc1
[1]
  IC50: 3420 nM

## Cc1ccc(NC(=O)c2cccc(C(F)(F)F)c2)cc1C(=O)Nc1cnc(Nc2cccc(F)c2)nc1
[1]
  IC50: 52 nM

## Cc1ccc(NC(=O)c2cccc(C(F)(F)F)c2)cc1C(=O)Nc1cnc(Nc2cccc(NC(=O)Cn3sc4ccccc4c3=O)c2)nc1
[1]
  IC50: 18 nM

## Cc1ccc(NC(=O)c2cccc(C(F)(F)F)c2)cc1C(=O)Nc1cnc(Nc2ccccc2)nc1
[1]
  IC50: 133 nM

## Cc1ccc(NC(=O)c2cccc(C(F)(F)F)c2)cc1C(=O)Nc1cnc(Nc2cccc(NC(=O)CCl)c2)nc1
[1]
  IC50: 15 nM

## CCNc1ncc(NC(=O)c2cc(NC(=O)c3cccc(C(F)(F)F)c3)ccc2C)cn1
[1]
  IC50: 1110 nM

## Nc1cccc(Nc2ncc(NC(=O)c3cc(NC(=O)c4cccc(C(F)(F)F)c4)ccc3Cl)cn2)c1
[1]
  IC50: 11 nM

## Cc1ccc(NC(=O)c2cccc(Cl)c2)cc1C(=O)Nc1cnc(Nc2cccc(N)c2)nc1
[1]
  IC50: 20 nM

## Cc1ccc(NC(=O)c2cccc(C(F)(F)F)c2)cc1C(=O)Nc1cnc(Nc2cccc(NC(=O)CCN(C)C)c2)nc1
[1]
  IC50: 14 nM

## Nc1cccc(Nc2ncc(NC(=O)c3cccc(C(=O)Nc4cccc(C(F)(F)F)c4)c3)cn2)c1
[1]
  IC50: 45 nM

## C=CC(=O)Nc1cccc(Nc2ncc(NC(=O)c3cc(NC(=O)c4cccc(F)c4)ccc3C)cn2)c1
[1]
  IC50: 48 nM

## Cc1ccc(NC(=O)c2ccc(C(F)(F)F)cc2)cc1C(=O)Nc1cnc(Nc2cccc(N)c2)nc1
[1]
  IC50: 25 nM

## C=CC(=O)Nc1cccc(Nc2ncc(NC(=O)c3cc(NC(=O)c4ccc(Cl)c(C(F)(F)F)c4)ccc3C)cn2)c1
[1]
  IC50: 11 nM

## C=CS(=O)(=O)Nc1cccc(Nc2ncc(NC(=O)c3cc(NC(=O)c4cccc(C(F)(F)F)c4)ccc3C)cn2)c1
[1]
  IC50: 16 nM

## C=CC(=O)N1CCC[C@@H](n2nc(-c3ccc(Oc4ccccc4)cc3)c3c(N)ncnc32)C1 [IBRUTINIB]
[2]
  GI50: 2 nM
Mus musculus
  Activity: Non-toxic
[3]
  GI50: 410 nM
[4]
  inhibition: Active
[5]
  GI50: 580 nM
[6]
  concentration at 2 h: 479 ng/mL

## Cc1ccc(NC(=O)c2cccc(N(C)C)c2)cc1C(=O)Nc1cnc(Nc2cccc(N)c2)nc1
[1]
  IC50: 47 nM
